Screening results: PubChem, several laboratories
The list is not random: actives were taken first. Their share in the collection is about 3.9%.
SR-BI HDL uptake: blocks mouse SR-BI lipid uptake from DiI-HDL; ldlA[mSR-BI] CHO cells, DiI-HDL uptake fluorescence, 3 h; 320,000 tested, 0.96% active; Q61009; inhibition, % at 12.5 µM;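 active = mean replicate inhibition of at least 70% and a set share of replicates each scoring 70 or more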;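 also: 0% = median of neutral control wells and 100% = median of positive control wells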
Target sequence (Q61009 whole entry, looked up): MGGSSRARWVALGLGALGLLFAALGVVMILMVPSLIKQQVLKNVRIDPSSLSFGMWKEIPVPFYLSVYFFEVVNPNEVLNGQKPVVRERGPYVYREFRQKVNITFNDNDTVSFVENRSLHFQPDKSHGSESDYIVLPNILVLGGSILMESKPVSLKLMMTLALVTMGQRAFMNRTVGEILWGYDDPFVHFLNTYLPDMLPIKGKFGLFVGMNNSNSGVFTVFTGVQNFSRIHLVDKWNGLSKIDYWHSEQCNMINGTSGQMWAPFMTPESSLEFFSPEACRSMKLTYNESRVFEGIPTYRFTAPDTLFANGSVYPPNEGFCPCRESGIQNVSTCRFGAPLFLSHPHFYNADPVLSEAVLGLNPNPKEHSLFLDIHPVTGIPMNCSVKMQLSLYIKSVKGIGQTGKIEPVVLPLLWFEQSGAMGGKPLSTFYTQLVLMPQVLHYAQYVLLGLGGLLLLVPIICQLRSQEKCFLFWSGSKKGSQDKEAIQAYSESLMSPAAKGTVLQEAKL
FXN GAA850 act: increases GAA850 frataxin promoter reporter activity; HEK293 lucGAA850 FXN promoter luciferase reporter, 24 h; percent of 10 µM SAHA response; activation, % at 6 µM; AID 540364; 360,000 tested, 0.56% active;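 active = activation above the average of all compounds screened plus 3 SD, cutoff fixed separately per campaign, cut at about 7.5% in these data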;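 also: 0% = DMSO wells and 100% = 10 µM SAHA wells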
ABCB6 inh MLPCN: inhibitors of human ABC transporter ABCB6; Q9NP58; K562-ABCB6 porphyrin accumulation, flow cytometry, 1 h; active compounds read low; fluorescence ratio to DMSO, % at 10 µM; 360,000 tested, 0.19% active; AID 602162;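 active = fluorescence ratio to DMSO below 75%, the collection mean minus 3 SD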;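 also: signal is porphyrin accumulated inside mitochondria; 100% equals median channel fluorescence of DMSO control wells; lower ratio means ABCB6 inhibition with less porphyrin fluorescence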
AHR activator: activates the human aryl hydrocarbon receptor | AID 2796 | AHR-responsive luciferase reporter cells, luminescence | activation, % at 5 µM | P35869 | 320,000 tested, 2.5% active; in the data active = activation above about 47%;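 also: 0% = vehicle wells and 100% = reference agonist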
SR-BI uptake up: enhances SR-BI lipid uptake from DiI-HDL. CHO ldlA[mSR-BI] cells, DiI-HDL uptake fluorescence, 3 h; 100 = double the neutral-control signal. activation, % at 12.5 µM. 320,000 tested, 0.096% active. AID 504775;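 active = mean replicate activation of at least 60% and every replicate at or above 60%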;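 also: 0% = median plate neutral-control signal and 100% = twice that signal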
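system = CHO ldlA[mSR-BI] cells, LDL receptor-null, SR-BI overexpressing | medium = Ham's F12 with 0.5% BSA, HEPES 25 mM, pH 7.4 | probe or stimulus = DiI-HDL 10 µg/mL | compound dosing = single-point compound dose | incubation = compound exposure 3 h, 37 °C | technique = DiI fluorescence, bottom read | read-out = cell-associated DiI fluorescence as measure of HDL uptake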
HIF act: HIF pathway transcriptional activation; U2OS HRE-luciferase reporter, luminescence; normalized: DMSO 0%, desferrioxamine 100%; activation, % at 7.5 µM (by protocol); 300,000 tested, 0.32% active;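 active = mean activation of at least 10% of the iron chelator positive control signal, with at least half of replicates also reaching 10%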
The depositor's hits bear a star; nt = no result shown.

SMILES	SR-BI HDL uptake	FXN GAA850 act	ABCB6 inh MLPCN	AHR activator	SR-BI uptake up	HIF act
O=C(CCCSc1nc2ccccc2s1)NCc1ccco1	-14.5	-0.1	87.0	7.3	14.5	nt
COc1ccccc1-c1nnc(Nc2nc3c(OC)cccc3s2)o1	40.4	-11.2	96.0	110.7*	-40.4	4.6
O=[N+]([O-])c1ccc(Cl)cc1N/N=C/c1ccncc1	8.0	3.0	93.0	11.5	-8.0	1.9
O=S(=O)(c1ccc(NC(=S)NN=Cc2ccccc2O)cc1)N1CCCCC1	91.8*	3.2	95.0	nt	-91.8	nt
CC(=O)NC1C(=O)N(C)c2ccc(Br)cc21 (configuration not stated)	-16.0	-1.9	107.0	4.0	16.0	0.2
Cc1oc(-c2cc(F)ccc2F)nc1CN1CCN(c2cnccn2)CC1	15.2	-0.8	95.0	53.8*	-15.2	-0.8
COc1ccc(C(=O)N/N=C\c2ccc(OC)c(COc3ccccc3Br)c2)c(OC)c1	45.1	-5.9	98.0	48.5*	-45.1	1.1
COCCNC(=O)c1c(N)n(-c2ccccc2)c2nc3ccccc3nc12	28.5	-0.6	92.0	16.3	-28.5	0.0
NC(=O)C1CCCN(C(=O)c2cccc(S(=O)(=O)N(Cc3ccccc3)c3ccccc3)c2)C1 (configuration not stated)	-18.6	-3.2	102.0	0.6	18.6	nt
C=CCOC(=O)C1=C(C)NC(SCC(=O)Nc2nccs2)=C(C#N)C1c1cccs1 (configuration not stated)	35.3	1.0	96.0	25.1	-35.3	-0.4
O=C(NNC(=O)c1ccccc1O)c1ccc(NS(=O)(=O)c2ccc(F)c(F)c2)cc1	84.8*	-0.2	102.0	14.2	-84.8	-0.3
COC(=O)c1sccc1NC(=O)c1ccccc1	-2.3	3.8	99.0	-0.4	2.3	-0.1
Cc1cc(C)c(C(=O)COC(=O)c2ccc(NC(=O)CC#N)cc2)cc1C	75.2*	0.6	101.0	25.8	-75.2	-0.2
CCCOc1ccc(NC(=O)CC2C(=O)Nc3ccccc3N2CC(=O)N2CCCC2)cc1 (configuration not stated)	38.1	0.0	99.0	4.9	nt	nt
N#Cc1c(-c2ccccc2)cc(-c2ccccc2)nc1SCC(=O)NCC(=O)O	nt	0.2	103.0	-0.7	nt	1.7
CCC(=O)Nc1ccc2c(c1)C(=O)c1ccccc1C2=O	12.8	4.7	101.0	68.8*	-12.8	2.5
O=C(N/N=C/c1ccc(-c2cccc([N+](=O)[O-])c2)o1)c1ccc([N+](=O)[O-])cc1	81.7*	1.5	95.0	0.0	-81.7	0.0
CSc1ncc(Cl)c(C(=O)Nc2cccc(C)c2)n1	-11.7	3.3	94.0	61.9*	11.7	nt
C=C(C)COc1ccc2oc(C)c(C(=O)OCCOC)c2c1	8.2	-0.8	67.0*	0.9	-8.2	0.3
COc1ccc2c(c1OC)C(=O)N1c3ccccc3COC21 (configuration not stated)	7.1	4.9	nt	-2.0	-7.1	2.3
Cc1ccc(C(=O)Nc2ccc(CN3CCS(=O)(=O)CC3)cc2)cc1C	28.5	1.1	97.0	-2.2	-28.5	1.2
Cc1cc(C)c(C#N)c(Nc2ccccc2Cl)n1	3.2	0.3	90.0	33.6	-3.2	-0.2
COc1ccccc1CCn1cnc2c3cc(C)ccc3n(C)c2c1=O	37.1	2.7	93.0	67.8*	0.2	0.3
COc1cc(O)sc1C=Nc1ccc(Cl)cc1	27.7	3.2	114.0	48.1*	-27.7	0.6
COc1ccccc1/C=C/C(=O)NC(=S)NCC1CCCO1 (configuration not stated)	17.5	0.6	94.0	69.0*	-17.5	0.3
SMILES	SR-BI HDL uptake	FXN GAA850 act	ABCB6 inh MLPCN	AHR activator	SR-BI uptake up	HIF act
COc1ccc(/C=N/n2cc(-c3ccc(OC)cc3)nc2N)cc1	28.9	3.9	95.0	10.7	-28.9	0.1
Cc1c(C(=O)N2CCCCC2)sc(NC(=O)C(C)C)c1C#N	8.6	-0.2	103.0	0.1	-8.6	-0.3
COc1cc(-c2nc3ccccn3c2/N=C/c2cc(OC)c(OC)c(OC)c2)ccc1O	0.9	-3.7	96.0	4.9	-0.9	0.0
C=CC[C@H](CC(=O)N(CCO)Cc1ccccc1)C(=O)N[C@H](COC(=O)[C@@H](CC=C)CC(=O)OC(C)(C)C)Cc1c[nH]c2ccccc12	-21.5	-5.4	93.0	0.7	21.5	nt
Oc1ccc2ccccc2c1/C=N/n1cnnc1	-31.7	4.1	95.0	29.8	31.7	-0.4
Cc1c(/C=N/Nc2nc3ccccc3[nH]2)c2ccccc2n1C	36.8	5.7	94.0	108.0*	-36.7	7.8
O=C(Nc1ccccc1C(F)(F)F)c1cc(-c2ccccc2O)on1	11.3	2.9	95.0	-1.3	-11.3	2.6
COc1ccc(-c2csc(NC(=S)NC(=O)/C=C/c3ccc(C(C)C)cc3)n2)cc1OC	75.2*	-2.0	83.0	10.4	-75.2	0.5
Nc1cccc2c1nnn2C1OC(CO)C(O)C(O)C1O (configuration not stated)	-6.1	-3.2	105.0	-0.5	12.3	nt
O=C1Nc2cc(C(F)(F)F)ccc2N2CCCCC12 (configuration not stated)	nt	-1.7	97.0	73.8*	nt	-0.7
c1ccc(OCCCn2nnc(-c3ccncc3)n2)cc1	-19.5	-0.8	101.0	-1.7	19.5	0.1
COc1cc2ccccc2cc1C(=O)Nc1cccnc1	53.8	7.0	91.0	77.2*	-53.8	3.8
CC(=O)c1cccc(NC(=S)Nc2cccc3ccccc23)c1	16.9	-0.7	99.0	54.5*	-16.9	3.7
O=C(N/N=C/c1ccccc1)c1ccc2c(c1)OCO2	-1.0	2.8	97.0	70.0*	1.0	3.1
O=C(Nc1cccc(F)c1)Nc1cccc(Cl)c1	15.1	2.4	100.0	8.2	-15.1	2.0
CN(C(=O)COC(=O)c1cc(-c2ccc(Cl)s2)nc2ccccc12)C1CCS(=O)(=O)C1 (configuration not stated)	43.4	2.0	91.0	0.8	-43.4	-57.4
CCOc1ccc(Br)cc1/C=N/NC(=O)c1ccncc1	53.7	-2.1	106.0	9.9	-53.7	0.1
CC1CCCCN1CCNC(=O)c1ccc2c(c1)N(Cc1ccccc1)C(=O)c1ccccc1S2(=O)=O (configuration not stated)	-8.5	-3.2	105.0	-0.7	8.5	-0.2
O=C(Nc1nccs1)c1ccc2nccnc2c1	nt	0.9	106.0	53.1*	nt	1.7
O=C(COc1cccc(Cl)c1)Nc1nc(-c2ccc(S(=O)(=O)N3CCOCC3)cc2)cs1	87.5*	-1.1	93.0	nt	-87.5	-0.2
C=CCn1c(SCC(=O)Nc2ccc(F)cc2F)nc2c([nH]c3ccccc32)c1=O	-0.6	2.0	96.0	28.2	0.6	0.0
O=C(c1cc2cc(F)ccc2[nH]1)N1CCN(C(=O)c2ccco2)CC1	-20.3	0.4	107.0	54.4*	20.3	0.8
Cc1ccc2nc(N3CCN(C)CC3)c(C#N)cc2c1	-7.3	0.0	94.0	10.9	7.3	2.0
CCN(Cc1ccccc1)C(=O)c1cc(-c2ccc(OC)c(OC)c2)nc2ccccc12	48.5	-2.6	102.0	69.4*	-48.5	0.3
COc1ccccc1C(O)Cc1nc2ccccc2n1C (configuration not stated)	-7.7	2.6	101.0	1.8	7.7	1.5
